These results are taken from ChEMBL document CHEMBL1154935, “Design, synthesis, evaluation and QSAR analysis of N(1)-substituted norcymserine derivatives as selective butyrylcholinesterase inhibitors” (Bioorg Med Chem Lett, 2010).

One experiment concerns the target T1, Acetylcholinesterase (Mus musculus, UniProt P21836).
T1 sequence (P21836 whole entry): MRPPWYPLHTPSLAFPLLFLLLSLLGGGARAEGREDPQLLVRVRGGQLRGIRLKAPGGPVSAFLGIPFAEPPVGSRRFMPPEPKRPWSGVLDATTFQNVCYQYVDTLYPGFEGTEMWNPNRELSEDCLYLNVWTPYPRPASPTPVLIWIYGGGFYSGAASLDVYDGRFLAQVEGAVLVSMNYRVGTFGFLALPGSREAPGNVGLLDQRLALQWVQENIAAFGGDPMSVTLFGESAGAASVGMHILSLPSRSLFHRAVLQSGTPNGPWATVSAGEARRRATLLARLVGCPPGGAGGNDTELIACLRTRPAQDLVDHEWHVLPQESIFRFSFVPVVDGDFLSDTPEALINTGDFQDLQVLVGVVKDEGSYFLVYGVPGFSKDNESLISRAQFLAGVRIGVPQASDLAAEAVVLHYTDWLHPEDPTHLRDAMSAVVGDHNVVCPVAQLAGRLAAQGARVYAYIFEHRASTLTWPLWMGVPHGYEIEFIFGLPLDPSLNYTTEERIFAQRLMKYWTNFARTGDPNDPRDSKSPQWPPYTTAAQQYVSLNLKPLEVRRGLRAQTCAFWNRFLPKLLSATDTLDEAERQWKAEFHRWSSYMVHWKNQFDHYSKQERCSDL
In words: Inhibition of mouse brain AChE after 1 hr by modified Ellman's colorimetric method. In outline:
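Enzyme source was a mouse brain extract. Inhibitor was preincubated with enzyme for 1 h at 37 °C, then acetylthiocholine was added together with DTNB. Absorbance at 415 nm was read at 2 min intervals. Activity was taken as percent of the DMSO solvent control. Seven concentrations were tested, and IC50 came from nonlinear regression of a sigmoidal dose-response curve.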
For orientation: Ellman's reagent forms a yellow product with free thiols.

For a further experiment, the target named is Cholinesterase (Mus musculus, UniProt Q03311). In words: Inhibition of mouse serum BChE after 1 hr by modified Ellman's colorimetric method. The gist of the method: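 Enzyme source was a mouse serum extract. Inhibitor was preincubated with enzyme for 1 h at 37 °C, then butyrylthiocholine was added together with DTNB. Absorbance at 415 nm was read at 2 min intervals. Activity was taken as percent of the DMSO solvent control. Seven concentrations were tested, and IC50 came from nonlinear regression of a sigmoidal dose-response curve.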
Cholinesterase, sequence (Q03311 whole entry): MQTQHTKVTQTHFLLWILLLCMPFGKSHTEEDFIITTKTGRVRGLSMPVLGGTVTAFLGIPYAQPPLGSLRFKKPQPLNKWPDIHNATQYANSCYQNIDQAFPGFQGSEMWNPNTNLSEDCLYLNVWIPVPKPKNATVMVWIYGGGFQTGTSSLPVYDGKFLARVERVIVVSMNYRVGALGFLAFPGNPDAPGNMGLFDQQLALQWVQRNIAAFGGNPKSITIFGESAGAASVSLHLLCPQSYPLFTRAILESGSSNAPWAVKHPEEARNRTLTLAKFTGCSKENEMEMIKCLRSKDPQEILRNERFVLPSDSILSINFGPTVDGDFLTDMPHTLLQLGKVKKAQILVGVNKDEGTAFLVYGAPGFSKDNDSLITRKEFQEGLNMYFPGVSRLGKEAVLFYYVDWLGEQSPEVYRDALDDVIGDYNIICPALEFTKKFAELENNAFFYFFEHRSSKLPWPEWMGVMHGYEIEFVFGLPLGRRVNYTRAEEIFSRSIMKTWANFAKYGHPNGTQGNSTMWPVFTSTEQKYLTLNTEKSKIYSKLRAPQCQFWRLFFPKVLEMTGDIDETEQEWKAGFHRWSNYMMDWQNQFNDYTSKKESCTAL

The IC50 is the concentration needed to halve the response being measured.

Structures are written as SMILES.

With `CC(C)c1ccc(NC(=O)Oc2ccc3c(c2)[C@]2(C)CCN(Cc4ccccc4)[C@@H]2N3C)cc1`, the results for the IC50 at Acetylcholinesterase and against Cholinesterase were over 100000 nM and 510 nM, respectively.

In the case of `CC(C)c1ccc(NC(=O)Oc2ccc3c(c2)[C@]2(C)CCN(CCCCc4ccccc4)[C@@H]2N3C)cc1`, the IC50 was over 100000 nM against Acetylcholinesterase and 550 nM on Cholinesterase.

As for `Cc1ccc(CCN2CC[C@@]3(C)c4cc(OC(=O)Nc5ccc(C(C)C)cc5)ccc4N(C)[C@@H]23)c(C)c1`, the IC50 at Acetylcholinesterase was over 100000 nM; against Cholinesterase it was 1100 nM.

On to `CC(C)c1ccc(NC(=O)Oc2ccc3c(c2)[C@]2(C)CCN(CCc4ccccc4)[C@@H]2N3C)cc1` [PHENETHYLCYMSERINE], for which the IC50 on Acetylcholinesterase was over 100000 nM.

Consider `CC(C)c1ccc(NC(=O)Oc2ccc3c(c2)[C@]2(C)CCN(CC(c4ccccc4)c4ccccc4)[C@@H]2N3C)cc1`, for which the IC50 on Acetylcholinesterase was over 100000 nM; against Cholinesterase, 10000 nM.

Consider `CC(C)c1ccc(NC(=O)Oc2ccc3c(c2)[C@]2(C)CCN(CCN4CCCCC4)[C@@H]2N3C)cc1`, for which the IC50 stood at 3500 nM on Acetylcholinesterase and 170 nM against Cholinesterase.

Consider `CC(C)c1ccc(NC(=O)Oc2ccc3c(c2)[C@]2(C)CCN(CC(C)c4ccccc4)[C@@H]2N3C)cc1` (stereo not given in full), for which the IC50 against Acetylcholinesterase is over 100000 nM; on Cholinesterase it was 720 nM.

`CC(C)c1ccc(NC(=O)Oc2ccc3c(c2)[C@]2(C)CCN(C)[C@@H]2N3C)cc1` [4-ISOPROPYLPHENSERINE]: the IC50 at Acetylcholinesterase stood at 8400 nM; against Cholinesterase it was 240 nM.

Take `CC(C)c1ccc(NC(=O)Oc2ccc3c(c2)[C@]2(C)CCN(CCc4cccnc4)[C@@H]2N3C)cc1`: the IC50 was over 100000 nM on Acetylcholinesterase and 180 nM on Cholinesterase.

For `CC(C)c1ccc(CCN2CC[C@@]3(C)c4cc(OC(=O)Nc5ccc(C(C)C)cc5)ccc4N(C)[C@@H]23)cc1`, the IC50 against Acetylcholinesterase was over 100000 nM; on Cholinesterase it was 3300 nM.

Turning to `CC(C)c1ccc(NC(=O)Oc2ccc3c(c2)[C@]2(C)CCN(C(Cc4ccccc4)c4ccccc4)[C@@H]2N3C)cc1` (stereo not given in full), the IC50 against Acetylcholinesterase is over 100000 nM; against Cholinesterase, 15000 nM.

In the case of `CC(C)c1ccc(NC(=O)Oc2ccc3c(c2)[C@]2(C)CCN(CCc4ccc(F)cc4)[C@@H]2N3C)cc1`, the figures for the IC50 against Acetylcholinesterase and against Cholinesterase were over 100000 nM and 500 nM, respectively.

Take `CC(C)c1ccc(NC(=O)Oc2ccc3c(c2)[C@]2(C)CCN(CCc4ccncc4)[C@@H]2N3C)cc1`: the values for the IC50 on Acetylcholinesterase and against Cholinesterase were 23000 nM and 170 nM, respectively.

With `CC(C)c1ccc(NC(=O)Oc2ccc3c(c2)[C@]2(C)CCN(CCc4ccc(Cl)cc4Cl)[C@@H]2N3C)cc1`, the IC50 at Acetylcholinesterase was over 100000 nM; on Cholinesterase it was 2600 nM.

For `CC(C)c1ccc(NC(=O)Oc2ccc3c(c2)[C@]2(C)CCN(CCCc4ccccc4)[C@@H]2N3C)cc1`, the IC50 against Acetylcholinesterase is over 100000 nM; against Cholinesterase, 510 nM.

On to `CC(C)c1ccc(NC(=O)Oc2ccc3c(c2)[C@]2(C)CCN(CCc4ccc(Cl)cc4)[C@@H]2N3C)cc1`, for which the IC50 at Acetylcholinesterase is over 100000 nM; against Cholinesterase, 500 nM.

Turning to `CC(C)c1ccc(NC(=O)Oc2ccc3c(c2)[C@]2(C)CCN(CCc4ccccn4)[C@@H]2N3C)cc1`, the IC50 against Acetylcholinesterase was 4200 nM; at Cholinesterase, 160 nM.

`Cc1ccc(CCN2CC[C@@]3(C)c4cc(OC(=O)Nc5ccc(C(C)C)cc5)ccc4N(C)[C@@H]23)cc1`: the values for the IC50 against Acetylcholinesterase and at Cholinesterase were over 100000 nM and 730 nM, respectively.
